The record followed here is ChEMBL document CHEMBL4270555, “Synthesis and biological evaluation of magnolol derivatives as melatonergic receptor agonists with potential use in depression” (Eur J Med Chem, 2018).

Data set [1] concerns the target Melatonin receptor type 1A (Homo sapiens, UniProt P48039). Description: Agonist activity at human MT1 receptor expressed in HEK293 cells at 1 mM after 24 hrs by Fluo-8 dye-based calcium assay relative to control. It counts as functional, cell-based. The method, boiled down: (§1)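 Fluo-8 calcium assay in HEK293 cells stably expressing human MT1 or MT2, seeded 4×10^4/well and incubated 24 h. Compounds tested at 1.00 mM, agomelatine positive control at 3.33 µM; fluorescence at ex 485/em 525 nm. Agonism expressed as mean ± SD, n = 3.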

For data set [2], the target named is T1, Melatonin receptor type 1B (Homo sapiens) (UniProt P49286).
T1 sequence (whole entry): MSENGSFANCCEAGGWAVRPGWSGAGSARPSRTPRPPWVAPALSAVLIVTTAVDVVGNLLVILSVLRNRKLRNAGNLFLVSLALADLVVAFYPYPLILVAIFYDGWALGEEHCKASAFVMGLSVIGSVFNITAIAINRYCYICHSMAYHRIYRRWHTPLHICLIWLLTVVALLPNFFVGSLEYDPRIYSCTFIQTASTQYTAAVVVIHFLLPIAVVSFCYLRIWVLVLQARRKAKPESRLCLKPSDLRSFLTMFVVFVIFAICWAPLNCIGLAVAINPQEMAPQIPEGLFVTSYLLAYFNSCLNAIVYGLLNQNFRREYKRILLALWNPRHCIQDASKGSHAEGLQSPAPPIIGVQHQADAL
Nature of the data set: Agonist activity at human MT2 receptor expressed in HEK293 cells at 1 mM after 24 hrs by Fluo-8 dye-based calcium assay relative to control. It counts as functional, cell-based. The method, boiled down: as §1

Data set [3] in a line: Retention time of the compound by UPLC-IT-TOF-MS analysis. It counts as physicochemical. The method, boiled down: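 Retention on C18 column (100 × 2.1 mm, 1.8 µm) at 30 °C; mobile phase A 0.05% formic acid in water, B 0.05% formic acid in acetonitrile, 0.2 mL/min, linear 5–100% B over 0–18.0 min; IT-TOF-MS detection in positive and negative modes.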
Data set [4] can be described thus: Drug level in Sprague-Dawley rat feces treated with Magnolol-4'-O-beta-D-glucopyranoside at 100 mg/kg, po by UPLC-IT-TOF-MS analysis. It counts as ADME, organism-based. The conditions noted are these: in vivo. The method, boiled down: (§2)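 Rats (n = 6) housed in metabolic cages received 100.0 mg/kg orally; controls received 0.5% CMC-Na. Plasma, urine and faeces were collected and analyzed by LC-IT-TOF-MS on a C18 column at 30 °C. Gradient 5–100% acetonitrile with 0.05% formic acid over 18 min at 0.2 mL/min; positive and negative ion MS/MS.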

A short description of data set [5]: Drug level in Sprague-Dawley rat urine treated with Magnolol-4'-O-beta-D-glucopyranoside at 100 mg/kg, po by UPLC-IT-TOF-MS analysis. Type of data set: ADME, organism-based. As to conditions: in vivo. The gist of the method: as §2
Data set [6] concerns the target T1, Melatonin receptor type 1B (Homo sapiens). Nature of the data set: Potency index, ratio of compound effect to magnolol effect for human MT2 receptor. Type of data set: functional.

Sequence of Melatonin receptor type 1A (P48039 whole entry): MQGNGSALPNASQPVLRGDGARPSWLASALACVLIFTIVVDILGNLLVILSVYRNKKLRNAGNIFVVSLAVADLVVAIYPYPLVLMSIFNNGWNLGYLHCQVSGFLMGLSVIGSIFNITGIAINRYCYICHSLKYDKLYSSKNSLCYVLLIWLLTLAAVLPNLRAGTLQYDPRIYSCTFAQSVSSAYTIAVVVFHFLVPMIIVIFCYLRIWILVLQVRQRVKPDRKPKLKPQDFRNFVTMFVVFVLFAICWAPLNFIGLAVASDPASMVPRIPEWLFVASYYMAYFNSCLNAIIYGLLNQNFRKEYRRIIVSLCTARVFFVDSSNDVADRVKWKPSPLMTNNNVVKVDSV

On to `C=CCc1ccc(OC(=O)C=C)c(-c2cc(CC=C)ccc2OC(=O)C=C)c1`, for which the Activity in data set [1] was 0.04%; in data set [2], 4.57%.
In the same order, the values of `Oc1ccc(CC2CO2)cc1-c1cc(CC2CO2)ccc1O` (centres undefined) are 2.18% and -3.39%.
In the same order, the values of `C=CCc1ccc(O)c(-c2cc(CC=C)ccc2O[C@@H]2O[C@H](COC(C)=O)[C@@H](OC(C)=O)[C@H](OC(C)=O)[C@H]2O)c1` are 11% and 19.1%.
In the same order, the values of `C=CCc1ccc(OC(=O)c2ccccc2)c(-c2cc(CC=C)ccc2OC(=O)c2ccccc2)c1` are -5.93% and -1.72%.
For the molecule `C=CCc1ccc(O)c(-c2cc(CC=C)ccc2OS(=O)(=O)O)c1`, the Retention_time in data set [3] stood at 11.49 min. Further, the Drug metabolism entry in data set [4] is reported as “Metabolite_Detected”.
Regarding `C=CCc1ccc(O[C@@H]2O[C@H](CO)[C@@H](O)[C@H](O)[C@H]2O)c(-c2cc(C(O)C=C)ccc2O[C@@H]2O[C@H](C(=O)O)[C@@H](O)[C@H](O)[C@H]2O)c1` (some centres undefined), the Retention_time in data set [3] worked out at 7.79 min. Moreover, the Drug metabolism result in data set [5] and in data set [4] was “Metabolite_Detected” throughout.
For the molecule `C=CCc1ccc(OC(=O)/C=C/c2ccccc2)c(-c2cc(CC=C)ccc2O[C@@H]2O[C@H](CO)[C@@H](O)[C@H](O)[C@H]2O)c1`, the Activity is 50.3% in data set [1] and -10.1% in data set [2].
Regarding `C=CC(=O)c1ccc(O[C@@H]2O[C@H](CO)[C@@H](O)[C@H](O)[C@H]2O)c(-c2cc(C(O)C=C)ccc2O)c1` (some centres undefined), the Retention_time in data set [3] was 10.88 min. Also, the Drug metabolism result in data set [5] is “Metabolite_Detected”.
On to `C=CCc1ccc(OC(=O)/C=C/c2cccc(F)c2)c(-c2cc(CC=C)ccc2O[C@@H]2O[C@H](CO)[C@@H](O)[C@H](O)[C@H]2O)c1`, for which the Activity in data set [1] was 5.3%; in data set [2] it was -10.5%.
`C=CCc1ccc(O)c(-c2cc(CC=C)ccc2OC(=O)CCCCl)c1`: the Activity in data set [1] turned out to be 32%; in data set [2], 69.7%. Further, the Ratio in data set [6] fell in the range of 3.5 to 4.5.
As to `C=CCc1ccc(O[C@@H]2O[C@H](C(=O)O)[C@@H](O)[C@H](O)[C@H]2O)c(-c2cc(CC=C)ccc2O[C@@H]2O[C@H](CO)[C@@H](O)[C@H](O)[C@H]2O)c1`, the Retention_time in data set [3] was found to be 9.94 min. Besides, the Drug metabolism entry in data set [5] and in data set [4] was “Metabolite_Detected” each time.
Regarding `C=CC(=O)c1ccc(O[C@@H]2O[C@H](C(=O)O)[C@@H](O)[C@H](O)[C@H]2O)c(-c2cc(C(O)C=C)ccc2O)c1` (some centres undefined), the Retention_time in data set [3] is given as 9.47 min. Further, in data set [5], the Drug metabolism result is “Metabolite_Detected”.
As to `C=CC(O)c1ccc(O[C@@H]2O[C@H](C(=O)O)[C@@H](O)[C@H](O)[C@H]2O)c(-c2cc(C(O)CC)ccc2O[C@@H]2O[C@H](CO)[C@@H](O)[C@H](O)[C@H]2O)c1` (some centres undefined), the Retention_time in data set [3] came to 6.75 min. Further, the Drug metabolism result in data set [5] and in data set [4] was “Metabolite_Detected” each time.
For the molecule `C=CCc1ccc(O[C@@H]2O[C@H](COC(C)=O)[C@@H](OC(C)=O)[C@H](OC(C)=O)[C@H]2OC(C)=O)c(-c2cc(CC=C)ccc2O[C@@H]2O[C@H](COC(C)=O)[C@@H](OC(C)=O)[C@H](OC(C)=O)[C@H]2OC(C)=O)c1`, the Activity in data set [1] is 7.09%; in data set [2] it was 0.04%.
Turning to `C=CCc1ccc(O[C@@H]2O[C@H](CO)[C@@H](O)[C@H](O)[C@H]2O)c(-c2cc(CC=C)ccc2O[C@@H]2O[C@H](CO)[C@@H](O)[C@H](O)[C@H]2O)c1`, the figures for the Activity in data set [1] and in data set [2] were 2.97% and 10.8%, respectively. In data set [3], this molecule registered a Retention_time of 10.63 min. For the same molecule, the Drug metabolism result in data set [5] and in data set [4] was “Metabolite_Detected” each time.
For the molecule `C=CCc1ccc(O)c(-c2cc(CC=C)ccc2O)c1` [MAGNOLOL], the Activity amounted to 40.2% in data set [1] and 20% in data set [2]. The molecule also returned a Retention_time in data set [3] of 14.33 min. For the same molecule, the Drug metabolism result in data set [5] and in data set [4] was “Metabolite_Detected” throughout.
For the molecule `C=CCc1ccc(O)c(-c2cc(CC=C)ccc2OC(=O)c2ccc(N)cc2)c1`, the Activity in data set [1] was -1.55%; in data set [2], 5.17%.
In the same order, the values of `C=CCc1ccc(O)c(-c2cc(CC3CO3)ccc2O)c1` (centres undefined) are 53.8% and -3.08%.
In the same order, the values of `C=CCc1ccc(OC(=O)CCCCl)c(-c2cc(CC=C)ccc2OC(=O)CCCCl)c1` are 8.14% and 2.11%.
In the same order, the values of `C=CCc1ccc(O)c(-c2cc(CC=C)ccc2OC(=O)/C=C/c2ccccc2)c1` are 56.8% and 25.6%.
The molecule `C=CC(=O)c1ccc(O)c(-c2cc(C(=O)CC)ccc2OS(=O)(=O)O)c1` had a Retention_time in data set [3] of 9.05 min. In addition, the Drug metabolism result in data set [5] is “Metabolite_Detected”.
`C=CCc1ccc(O)c(-c2cc(CC=C)ccc2OC(=O)c2ccccc2)c1`: the Activity in data set [1] is -6.5%; in data set [2], -0.04%.
For the molecule `C=CCc1ccc(OS(=O)(=O)O)c(-c2cc(C(O)C=C)ccc2O[C@@H]2O[C@H](CO)[C@@H](O)[C@H](O)[C@H]2O)c1` (some centres undefined), the Retention_time in data set [3] came out at 9.24 min. In addition, the Drug metabolism entry in data set [4] was “Metabolite_Detected”.
`C=CCc1ccc(O)c(-c2cc(CC=C)ccc2OC(=O)C=C)c1`: the Activity was 1.31% in data set [1] and 2.93% in data set [2].
On to `C=CC(O)c1ccc(O)c(-c2cc(CCC)ccc2OS(=O)(=O)O)c1` (centres undefined), for which, in data set [3], the Retention_time amounted to 7.55 min. Further, in data set [4], the Drug metabolism result was “Metabolite_Detected”.
Consider `C=CCc1ccc(O)c(-c2cc(C(O)C=C)ccc2O[C@@H]2O[C@H](CO)[C@@H](O)[C@H](O)[C@H]2O)c1` (some centres undefined), for which, in data set [3], the Retention_time is on record as 9.15 min. Further, in data set [5], the Drug metabolism result was “Metabolite_Detected”.
`C=CCc1ccc(O[C@@H]2O[C@H](CO)[C@@H](O)[C@H](O)[C@H]2O)c(-c2cc(CC=C)ccc2OS(=O)(=O)O)c1` came in with a Retention_time in data set [3] of 8.17 min. Besides, the Drug metabolism result in data set [4] is reported as “Metabolite_Detected”.
With `C=CCc1ccc(OC(C)=O)c(-c2cc(CC=C)ccc2OC(C)=O)c1`, the results for the Activity in data set [1] and in data set [2] were -1.86% and -2.52%, respectively.
Turning to `C=CCc1ccc(O)c(-c2cc(CC=C)ccc2O[C@@H]2O[C@H](COC(C)=O)[C@@H](OC(C)=O)[C@H](OC(C)=O)[C@H]2OC(C)=O)c1`, the Activity in data set [1] was -0.58%; in data set [2], -2.09%.
In data set [3], `C=CC(O)c1ccc(O[C@@H]2O[C@H](CO)[C@@H](O)[C@H](O)[C@H]2O)c(-c2cc(C(O)CC)ccc2OS(=O)(=O)O)c1` (some centres undefined) displayed a Retention_time of 7.39 min. Moreover, the Drug metabolism result in data set [5] was “Metabolite_Detected”.
The molecule `C=CCc1ccc(OC)c(-c2cc(CC=C)ccc2O[C@@H]2O[C@H](C(=O)O)[C@@H](O)[C@H](O)[C@H]2O)c1` gave a Retention_time in data set [3] of 12.4 min. Also, the Drug metabolism entry in data set [5] is listed as “Metabolite_Detected”.
`C=CC(O)c1ccc(O[C@@H]2O[C@H](C(=O)O)[C@@H](O)[C@H](O)[C@H]2O)c(-c2cc(CC(C)O)ccc2OC)c1` (some centres undefined): the Retention_time in data set [3] was 8.7 min. Further, the Drug metabolism entry in data set [5] is given as “Metabolite_Detected”.
Regarding `C=CCc1ccc(OC(=O)/C=C/c2ccccc2)c(-c2cc(CC=C)ccc2OC(=O)/C=C/c2ccccc2)c1`, the values for the Activity in data set [1] and in data set [2] were 28.3% and 3.34%, respectively.
In the same order, the values of `C=CCc1ccc(OC(=O)c2ccccc2)c(-c2cc(CC=C)ccc2O[C@@H]2O[C@H](CO)[C@@H](O)[C@H](O)[C@H]2O)c1` are 13.2% and -5.71%.
For `C=CCc1ccc(O)c(-c2cc(C(=O)C=C)ccc2O[C@@H]2O[C@H](CO)[C@@H](O)[C@H](O)[C@H]2O)c1`, the Retention_time in data set [3] is listed as 10.59 min. In data set [5], the Drug metabolism result is on record as “Metabolite_Detected”.
In turn, `C=CC(O)c1ccc(O[C@@H]2O[C@H](CO)[C@@H](O)[C@H](O)[C@H]2O)c(-c2cc(CCC)ccc2OS(=O)(=O)O)c1` (some centres undefined) returned a Retention_time in data set [3] of 6.91 min. Also, in data set [4], the Drug metabolism result is listed as “Metabolite_Detected”.
With `C=CCc1ccc(O)c(-c2cc(CC=C)ccc2OC(C)=O)c1`, the Activity came to 91.4% in data set [1] and 77.6% in data set [2].
In the same order, the values of `C=CCc1ccc(O)c(-c2cc(CC=C)ccc2OC(=O)CCCl)c1` are 21% and 30.1%.
Molecule `C=CC(O)c1ccc(O)c(-c2cc(C(O)C=C)ccc2O)c1` (centres undefined) displayed a Retention_time in data set [3] of 11.06 min. Besides, the Drug metabolism entry in data set [5] and in data set [4] was “Metabolite_Detected” in each case.
